The values that follow come from ChEMBL document CHEMBL1127731, “Structure-activity study of neuropeptide FF: contribution of N-terminal regions to affinity and activity” (J Med Chem, 1994).

Where a SMILES comes first, the peptide text is derived from it. [ ]: non-standard residue; d: D form. NMeF = CN[C@@H](Cc1ccccc1)C(=O)O

In assay [1] the target is Neuropeptide FF receptor 2 (Rattus norvegicus, UniProt Q9EQD2). Briefly: Binding affinity for NPPF receptor in rat spinal cord membranes using the radioligand [125I]-[Tyr1]NPFF. The format is cell membranes, Membrane. The method in brief:
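Displacement of [125I][Tyr1]NPFF (0.1 nM final) from rat spinal cord membranes, 30 min at 25 °C, in 50 mM Tris-HCl pH 7.4 with 120 mM NaCl, 0.5% BSA, 0.1 mM bestatin, 1 mM EDTA, 0.5 mM diisopropylfluorophosphate. Unlabeled peptides 5×10^-11–10^-6 M; nonspecific binding with 10^-6 M [Tyr1]NPFF. Stopped by ice-cold buffer and centrifugation; pellet gamma-counted. Ki via Cheng-Prusoff from IC50; three determinations.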

Assay [2] is filed under the species Mus musculus. The assay is described as follows: Minimum effective dose able to significantly reverse morphine analgesia in male CDF1 mice by tail-flick test. The format is functional. In a few lines: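 Analog (0, 1, 2.2, 8.8 or 22 nmol) coinjected icv with 5.5 nmol morphine in 150 mM NaCl, 10 mice per group. Radiant-heat tail-flick read 15 min later, baseline 2-3 s, 6 s cutoff defined as 100% analgesia. Percent antinociception = (Tt−Tc)/(6−Tc)×100.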

Chain of Neuropeptide FF receptor 2 (Q9EQD2 whole entry): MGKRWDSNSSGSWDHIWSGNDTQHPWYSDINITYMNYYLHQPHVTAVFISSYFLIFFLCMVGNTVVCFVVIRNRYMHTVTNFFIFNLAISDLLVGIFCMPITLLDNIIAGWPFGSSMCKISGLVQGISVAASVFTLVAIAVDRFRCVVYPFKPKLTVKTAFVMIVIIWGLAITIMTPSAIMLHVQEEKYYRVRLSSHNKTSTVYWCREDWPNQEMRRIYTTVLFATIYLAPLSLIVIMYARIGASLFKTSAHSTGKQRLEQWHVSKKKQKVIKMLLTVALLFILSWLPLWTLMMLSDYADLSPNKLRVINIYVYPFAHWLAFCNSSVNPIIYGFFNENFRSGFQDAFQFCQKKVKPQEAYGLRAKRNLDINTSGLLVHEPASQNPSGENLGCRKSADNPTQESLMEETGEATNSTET

Turning to `CC(C)C[C@H](N)C(=O)N[C@@H](Cc1ccccc1)C(=O)N[C@@H](CCC(N)=O)C(=O)N1CCC[C@@H]1C(=O)N[C@@H](CCC(N)=O)C(=O)N[C@@H](CCCNC(=N)N)C(=O)N[C@@H](Cc1ccccc1)C(N)=O`, the Ki in assay [1] was determined as 33 nM.
In turn, `NC(=O)CC[C@H](NC(=O)[C@@H]1CCCN1C(=O)[C@@H](N)CCC(N)=O)C(=O)N[C@@H](CCCN=C(N)N)C(=O)N[C@@H](Cc1ccccc1)C(N)=O` yielded an MED in assay [2] greater than 22 nmol. The compound further came in with a Ki in assay [1] of 20.9 nM.
Consider `NC(=O)CC[C@H](NC(=O)[C@H]1CCCN1C(=O)[C@@H](N)CCC(N)=O)C(=O)N[C@@H](CCCN=C(N)N)C(=O)N[C@@H](Cc1ccccc1)C(N)=O`, for which the Ki in assay [1] is 64 nM.
As for `CC(C)C[C@H](NC(=O)[C@@H](N)Cc1ccc(O)cc1)C(=O)N[C@@H](Cc1ccccc1)C(=O)N[C@@H](CCC(N)=O)C(=O)N1CCC[C@@H]1C(=O)N[C@@H](CCC(N)=O)C(=O)N[C@@H](CCCN=C(N)N)C(=O)N[C@@H](Cc1ccccc1)C(N)=O`, the inhibitory constant (Ki) in assay [1] worked out at 30 nM.
`CC(C)C[C@H](NC(=O)[C@@H](N)Cc1ccc(O)cc1)C(=O)N[C@@H](Cc1ccccc1)C(=O)N[C@@H](CCC(N)=O)C(=O)N1CCC[C@H]1C(=O)N[C@@H](CCC(N)=O)C(=O)N[C@@H](CCCN=C(N)N)C(=O)N[C@@H](Cc1ccccc1)C(N)=O`: the MED in assay [2] worked out at 8.8 nmol. Moreover, the affinity in assay [1] corresponds to a Ki of 0.2 nM.
Consider `NC(=O)CC[C@H](NC(=O)[C@H]1CCCN1)C(=O)N[C@@H](CCCN=C(N)N)C(=O)N[C@@H](Cc1ccccc1)C(N)=O`, for which the inhibition constant Ki in assay [1] came out at 94 nM.
The same measure, in the same setting: the same measure for `NC(=O)CC[C@H](NC(=O)[C@H]1CCCN1C(=O)[C@H](CCC(N)=O)NC(=O)[C@@H](N)Cc1ccccc1)C(=O)N[C@@H](CCCN=C(N)N)C(=O)N[C@@H](Cc1ccccc1)C(N)=O`: 45 nM.
In turn, `NC(=O)CC[C@H](NC(=O)[C@@H]1CCCN1C(=O)[C@H](CCC(N)=O)NC(=O)[C@@H](N)Cc1ccccc1)C(=O)N[C@@H](CCCN=C(N)N)C(=O)N[C@@H](Cc1ccccc1)C(N)=O` returned an MED in assay [2] of 22 nmol. The compound further showed a Ki in assay [1] of 0.43 nM.
Compound `CC(C)C[C@@H](NC(=O)[C@H](N)Cc1ccc(O)cc1)C(=O)N[C@H](Cc1ccccc1)C(=O)N[C@@H](CCC(N)=O)C(=O)N1CCC[C@H]1C(=O)N[C@@H](CCC(N)=O)C(=O)N[C@@H](CCCNC(=N)N)C(=O)N[C@@H](Cc1ccccc1)C(N)=O` showed a Ki in assay [1] of 1 nM.
In assay [1], `CC(C)C[C@@H](NC(=O)[C@H](N)Cc1ccc(O)cc1)C(=O)N[C@@H](Cc1ccccc1)C(=O)N[C@@H](CCC(N)=O)C(=O)N1CCC[C@H]1C(=O)N[C@@H](CCC(N)=O)C(=O)N[C@@H](CCCN=C(N)N)C(=O)N[C@@H](Cc1ccccc1)C(N)=O` displayed a Ki of 0.5 nM.
On the same count and under the same terms, with `CC(C)C[C@H](N)C(=O)N[C@@H](Cc1ccccc1)C(=O)N[C@@H](CCC(N)=O)C(=O)N1CCC[C@H]1C(=O)N[C@@H](CCC(N)=O)C(=O)N[C@@H](CCCN=C(N)N)C(=O)N[C@@H](Cc1ccccc1)C(N)=O` the figure was 0.2 nM.
`CC(C)C[C@H](NC(=O)[C@@H](N)Cc1ccccc1)C(=O)N[C@@H](Cc1ccccc1)C(=O)N[C@@H](CCC(N)=O)C(=O)N1CCC[C@H]1C(=O)N[C@@H](CCC(N)=O)C(=O)N[C@@H](CCCN=C(N)N)C(=O)N[C@@H](Cc1ccccc1)C(N)=O` displayed an MED in assay [2] of 22 nmol.
Take `N=C(N)NCCC[C@H](NC(=O)[C@@H](N)CCC(N)=O)C(=O)N[C@@H](Cc1ccccc1)C(N)=O` (H-Gln-Arg-Phe-NH2): the Ki in assay [1] came out at 300 nM.
Take `CC(C)C[C@H](NC(=O)[C@H](N)Cc1ccc(O)cc1)C(=O)N(C)[C@@H](Cc1ccccc1)C(=O)N[C@@H](CCC(N)=O)C(=O)N1CCC[C@H]1C(=O)N[C@@H](CCC(N)=O)C(=O)N[C@@H](CCCN=C(N)N)C(=O)N[C@@H](Cc1ccccc1)C(N)=O` (H-[dY]L[NMeF]QPQRF-NH2): the MED in assay [2] was determined as 8.8 nmol. The compound also registered a Ki in assay [1] of 0.16 nM.
The compound `CC(C)C[C@@H](NC(=O)[C@H](N)Cc1ccc(O)cc1)C(=O)N(C)[C@@H](Cc1ccccc1)C(=O)N[C@@H](CCC(N)=O)C(=O)N1CCC[C@H]1C(=O)N[C@@H](CCC(N)=O)C(=O)N[C@@H](CCCNC(=N)N)C(=O)N[C@@H](Cc1ccccc1)C(N)=O` (H-[dY][dL][NMeF]QPQRF-NH2) returned a Ki in assay [1] of 0.19 nM.
Still for that read-out and setting: with H-FLFGPQRF-NH2 the figure was 10 nM.
H-FLFQGQRF-NH2: in assay [2], the MED was determined as 8.8 nmol. For the same compound, in assay [1], the Ki is 1.2 nM.
H-FLFQPGRF-NH2 returned a Ki in assay [1] of 0.6 nM.
The same measure, in the same setting: with H-FLYQPQRF-NH2 the figure was 0.22 nM.
